This is an account of results in ChEMBL document CHEMBL1126115, “Synthesis of a homologous series of ketomethylene arginyl pseudodipeptides and application to low molecular weight hirudin-like thrombin inhibitors” (J Med Chem, 1992).

Starred links: 1 amine or outer side, 2 acyl side, 3 side chain; linkers in the order of their positions; H or OH if unused. Non-standard residues stand in square brackets, D forms with d. Residues, ends and D or L forms follow the SMILES beside them. X1 = NC(N)=NCCCC(N[*:1])C(=O)CCCCC(=O)[*:2]; X2 = O=C(C/C=C/CN[*:1])[*:2]

One assay concerns the target Prothrombin (Homo sapiens, UniProt P00734). Kind of assay: Compound was evaluated for their ability to inhibit the alpha-thrombin-mediated hydrolysis of the fluorescent substrate Tos-Gly-Pro-Arg-Amc. The essentials:
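Human α-thrombin (30 pM) added to start the reaction, 25 °C, 0.1 M Tris-HCl pH 7.8 with 0.1 M NaCl and 0.1% PEG 6000. […] Initial rates of Amc fluorescence read at ex 383/em 455 nm, calibrated against free 7-amino-4-methylcoumarin. Ki obtained by nonlinear fit to a competitive inhibition equation.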

In another assay the test system is Rattus norvegicus. The experiment in a line: Antithrombotic effect compared to recombinant hirudin in the rat rretiovenous shunt model after intravenous administration. Format: functional. In outline: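 Urethane-anaesthetised rats on a temperature-controlled heating plate; right carotid artery and left jugular vein catheterised and joined by a 2-cm glass capillary (1 mm internal diameter) as thrombogenic surface. Compound or saline given intravenously 5 min before the shunt was opened. Patency followed by capillary temperature rise (thermocouple). ED15 is the dose giving a 15-min prolongation of shunt patency.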

By Ki is commonly meant the equilibrium dissociation constant of an inhibitor or competing ligand from its target. Read a high Ki as lower affinity. `CC[C@H](C)[C@H](NC(=O)[C@H](CCC(=O)O)NC(=O)[C@H](CCC(=O)O)NC(=O)[C@H](Cc1ccccc1)NC(=O)[C@H](CC(=O)O)NC(=O)CNC(=O)[C@H](CC(=O)O)NC(=O)[C@H](CC(N)=O)NC(=O)[C@H](Cc1c[nH]cn1)NC(=O)[C@H](CO)NC(=O)[C@H](CCC(N)=O)NC(=O)CCCCC(=O)[C@H](CCCN=C(N)N)NC(=O)[C@@H]1CCCN1C(=O)[C@H](Cc1ccccc1)NC(C)=O)C(=O)N1CCC[C@H]1C(=O)N[C@@H](CCC(=O)O)C(=O)N[C@@H](CCC(=O)O)C(=O)N[C@@H](Cc1ccc(O)cc1)C(=O)N[C@@H](CC(C)C)C(=O)N[C@@H](CCC(N)=O)C(=O)O` showed a Ki at Prothrombin of 0.14 nM.

On to `CC[C@H](C)[C@H](NC(=O)[C@H](CCC(=O)O)NC(=O)[C@H](CCC(=O)O)NC(=O)[C@H](Cc1ccccc1)NC(=O)[C@H](CC(=O)O)NC(=O)CNC(=O)[C@H](CC(=O)O)NC(=O)[C@H](CC(N)=O)NC(=O)[C@H](Cc1c[nH]cn1)NC(=O)[C@H](CO)NC(=O)[C@H](CCC(N)=O)NC(=O)CC(=O)[C@H](CCCN=C(N)N)NC(=O)[C@@H]1CCCN1C(=O)[C@H](Cc1ccccc1)NC(C)=O)C(=O)N1CCC[C@H]1C(=O)N[C@@H](CCC(=O)O)C(=O)N[C@@H](CCC(=O)O)C(=O)N[C@@H](Cc1ccc(O)cc1)C(=O)N[C@@H](CC(C)C)C(=O)N[C@@H](CCC(N)=O)C(=O)O`, for which the inhibition constant (Ki) at Prothrombin was found to be 3.8 nM.

In the case of `CC[C@H](C)[C@H](NC(=O)[C@@H]1CCCN1C(=O)[C@H](CCC(=O)O)NC(=O)C(Cc1ccccc1)NC(=O)[C@H](CC(=O)O)NC(=O)CNC(=O)[C@H](CC(=O)O)NC(=O)[C@H](CC(N)=O)NC(=O)[C@H](Cc1cnc[nH]1)NC(=O)[C@H](CO)NC(=O)[C@H](CCC(N)=O)NC(=O)[C@@H]1CCCN1C(=O)[C@H](CCCNC(=N)N)N(C)C(=O)[C@@H]1CCCN1C(=O)C(Cc1ccccc1)NC(C)=O)C(=O)N1CCC[C@H]1C(=O)N[C@@H](CC(C)C)C(=O)O` (stereo in doubt), at Prothrombin, the inhibition constant Ki stood at 2.8 nM.

`CC[C@H](C)[C@H](NC(=O)[C@H](CCC(=O)O)NC(=O)[C@H](CCC(=O)O)NC(=O)[C@H](Cc1ccccc1)NC(=O)[C@H](CC(=O)O)NC(=O)CNC(=O)[C@H](CC(=O)O)NC(=O)[C@H](CC(N)=O)NC(=O)[C@H](Cc1c[nH]cn1)NC(=O)[C@H](CO)NC(=O)[C@H](CCC(N)=O)NC(=O)CCCC(=O)[C@H](CCCN=C(N)N)NC(=O)[C@@H]1CCCN1C(=O)[C@H](Cc1ccccc1)NC(C)=O)C(=O)N1CCC[C@H]1C(=O)N[C@@H](CCC(=O)O)C(=O)N[C@@H](CCC(=O)O)C(=O)N[C@@H](Cc1ccc(O)cc1)C(=O)N[C@@H](CC(C)C)C(=O)N[C@@H](CCC(N)=O)C(=O)O` displayed an inhibitory constant (Ki) on Prothrombin of 0.56 nM.

At Prothrombin, `CC[C@H](C)[C@H](NC(=O)[C@@H]1CCCN1C(=O)[C@H](CCC(=O)O)NC(=O)[C@H](Cc1ccccc1)NC(=O)[C@H](CC(=O)O)NC(=O)C/C=C/CNC(=O)C/C=C/CNC(=O)CCCCC(=O)C(CCCN=C(N)N)NC(=O)[C@@H]1CCCN1C(=O)[C@H](Cc1ccccc1)NC(C)=O)C(=O)N1CCC[C@H]1C(=O)N[C@@H](CC(C)C)C(=O)O` (stereo partly drawn) had an inhibition constant (Ki) of 3.5 nM.

In the case of `CC[C@H](C)[C@H](NC(=O)[C@@H]1CCCN1C(=O)[C@H](CCC(=O)O)NC(=O)[C@H](Cc1ccccc1)NC(=O)[C@H](CC(=O)O)NC(=O)C/C=C/CNC(=O)CCCCC(=O)[C@H](CCCN=C(N)N)NC(=O)[C@@H]1CCCN1C(=O)[C@H](Cc1ccccc1)NC(C)=O)C(=O)N1CCC[C@H]1C(=O)N[C@@H](CC(C)C)C(=O)O` (HELM PEPTIDE1{[ac].F.P.[NC(N)=NCCC[C@H](N[*:1])C(=O)CCCCC(=O)[*:2]].[O=C(C/C=C/CN[*:1])[*:2]].D.F.E.P.I.P.L}$$$$V2.0), the inhibitory constant (Ki) on Prothrombin is 300 nM.

Regarding `CC[C@H](C)[C@H](NC(=O)[C@@H]1CCCN1C(=O)[C@H](CCC(=O)O)NC(=O)[C@H](Cc1ccccc1)NC(=O)[C@H](CC(=O)O)NC(=O)C/C=C/CNC(=O)C/C=C/CNC(=O)CCCCC(=O)[C@H](CCCN=C(N)N)NC(=O)[C@@H]1CCCN1C(=O)[C@@H](Cc1ccccc1)NC(C)=O)C(=O)N1CCC[C@H]1C(=O)N[C@@H](CC(C)C)C(=O)O`, the ED15 in the assay on Rattus norvegicus worked out at 6.27 mg/kg.

`CC[C@H](C)[C@H](NC(=O)[C@@H]1CCCN1C(=O)[C@H](CCC(=O)O)NC(=O)[C@H](Cc1ccccc1)NC(=O)[C@H](CC(=O)O)NC(=O)C/C=C/CNC(=O)C/C=C/CNC(=O)C/C=C/CNC(=O)CCCCC(=O)C(CCCN=C(N)N)NC(=O)[C@@H]1CCCN1C(=O)[C@H](Cc1ccccc1)NC(C)=O)C(=O)N1CCC[C@H]1C(=O)N[C@@H](CC(C)C)C(=O)O` (stereo partly drawn) (Ac-FP[X1][X2][X2][X2]DFEPIPL-OH) returned an inhibition constant (Ki) on Prothrombin of 3.2 nM.
